Source: ChEMBL document CHEMBL1124794, “Synthesis, chemistry, and antineoplastic activity of alpha-halopyridinium salts: potential pyridone prodrugs of acylated vinylogous carbinolamine tumor inhibitors” (J Med Chem, 1990)
Where “and” joins values, the source holds several entries; their conditions need not be identical. Equal entries are not always repeated. Each block holds one compound with its values, some of them ahead of it.

Tests used:
[1] = Effect of Ionic strength (0.10 M NaCl)on the hydrolysis of pyridinium Moity in 0.02 M buffer concentration, pH 7.4,25 degree C; format: ADME
How it was run: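 Pyridinium salt in 0.02 M phosphate buffer, pH 7.4, 25 °C, with NaCl varied 0.10–1.0 M. Loss of the pyridinium chromophore's UV absorbance maximum (conversion to pyridone) followed over time. Pseudo-first-order kobs and half-life derived from that decay.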

[2] = Effect of pH on the hydrolysis of pyridinium Moity in 0.05 M buffer concentration at the pH 6.0; format: ADME
How it was run: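 Pyridinium salt in 0.05 M phosphate buffer, pH 6.0–8.0 (set by pH meter), ionic strength 0.25 M, 25 °C. Decrease in the pyridinium UV absorbance maximum followed over time to give pseudo-first-order kobs and half-life.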

[3] = Effect of phosphate buffer concentration on the hydrolysis of alpha Fluoropyridinium Moity at the concentration of 0.02M, pH 6.5, 25 degree C.; format: ADME
How it was run: (§1)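 α-Fluoropyridinium hydrolysis to pyridone in phosphate buffer at 0.02, 0.05 or 0.10 M, pH 6.5 or 8.0, ionic strength […] °C. Pyridinium UV absorbance maximum followed with time to give pseudo-first-order kobs and half-life.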

[4] = Effect of phosphate buffer on the hydrolysis of alpha Fluoropyridinium Moity at the concentration of 0.10M, pH 6.5, 25 degree C; format: ADME; how it was run: as §1
[5] = Half life at the buffer concentration of 0.02 M.; format: ADME; how it was run: as §1
[6] = Half life at the concentration of 0.02 M.; format: ADME
[7] = Half life at the pH 6.5; format: ADME; settings: buffer
MX1 [8] = assay: In vivo activity against murine MX-1 tumor system at the dose of 37.5 mg/kg, activity expressed as %T/C.; format: functional, Mus musculus
MX1 [9] = assay: In vivo activity against murine MX-1 tumor system at the dose of 75 mg/kg, activity expressed as TDS; 4/6; format: functional, Mus musculus
L1210 [10] = assay: In vivo activity against murine L1210 tumor system at the dose of 50 mg/kg, activity expressed as %T/C.; format: functional, Mus musculus
How it was run: (§2)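 L1210 lymphocytic leukemia: ascitic fluid with ca. 10^6 cells injected ip into CD2F1 mice. Dosing started 24 h after inoculation and was repeated daily for five doses in total, from solutions or suspensions made fresh each day. Toxicity day survivors were scored on day 5. Body weight difference is day 5 minus day 1. %T/C is based on median survival time versus controls.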

L1210 [11] = assay: In vivo activity against murine L1210 tumor system at the dose of 25 mg/kg, activity expressed as TDS; 6/6; format: functional, Mus musculus; how it was run: as §2
P388 [12] = assay: In vivo activity against P388 Lymphocytic Leukemia in CD2F1 mice at the dose of 12.5 mg/kg, activity expressed as body weight difference; format: functional, Mus musculus
How it was run: (§3)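 CD2F1 mice were inoculated with ascitic fluid holding ca. 10^6 P388 cells. Drug was given daily from 24 h after inoculation, from solutions or suspensions made fresh each day, some as a saline suspension. TDS is survivors/initial animals on day 5. BWD is body weight on day 5 minus day 1. %T/C compares median survival of treated and control mice.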

P388 [13] = assay: In vivo activity against P388 Lymphocytic Leukemia in CD2F1 mice at the dose of 50 mg/kg, activity expressed as body weight difference; format: functional, Mus musculus; how it was run: as §3
[14] = Effect of pH on carbamate hydrolysis in 0.05 M buffer concentration at the pH 5.0, 25 degree C.; format: ADME
How it was run: (§4)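 Bis-carbamate in acetonitrile–water (1:1; buffer added to a 0.5 mg/mL acetonitrile solution), 0.05 M buffer, ionic strength 0.136 (KCl), 25 ± 0.1 °C. Buffers: phosphate pH 2.0; citrate pH 3.0–3.5; succinate pH 4.0; acetate pH 5.0; phosphate pH 6.0–8.0; borate pH 9.0; carbonate pH 10.0. HPLC bis-carbamate peak-area loss, ln(area0/areat) vs time slope = kobs. Duplicates averaged.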

[15] = Effect of pH on carbamate hydrolysis in 0.05 M buffer concentration at the pH 7.4, 25 degree C.; format: ADME; how it was run: as §4
[16] = Effect of phosphate buffer on carbamate hydrolysis in acetonitrile-water at the concentration of 0.01 M on pH 3.0, 25 degree C.; format: ADME; settings: in the assay text read “citrate buffer” for “phosphate buffer”
How it was run: (§5)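 Bis-carbamate in acetonitrile–water (1:1), 25 ± 0.1 °C. Citrate buffer at pH 3.0 or phosphate buffer at pH 7.4, at 0.01, 0.025 or 0.05 M, ionic strength 0.136 (KCl). Kinetics followed by HPLC as the decrease in bis-carbamate peak area. The regression slope of ln(area0/areat) vs time gave pseudo-first-order kobs. Duplicates averaged.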

[17] = Half life at the buffer concentration of 0.01 M.; format: ADME; how it was run: as §5
[18] = Half life at the buffer concentration of 0.025 M.; format: ADME; how it was run: as §5
[19] = Half life at the pH 4.0; format: ADME; settings: buffer; how it was run: as §4
[20] = Half life at the pH 2.0; format: ADME; settings: buffer; how it was run: as §4
L1210 [21] = assay: In vivo activity against murine L1210 tumor system at the dose of 166.7 mg/kg, activity expressed as KE; format: functional, Mus musculus; how it was run: as §2
L1210 [22] = assay: In vivo activity against murine L1210 tumor system at the dose of 60 mg/kg, activity expressed as body weight difference; T-C; format: functional, Mus musculus; how it was run: as §2
L1210 [23] = assay: In vivo activity against murine L1210 tumor system at the dose of 166.7 mg/kg, activity expressed as %T/C.; format: functional, Mus musculus; how it was run: as §2
[24] = In vivo activity against murine M5076 tumor system at the dose of 36 mg/kg, activity expressed as TDS; 10/10; format: functional, Mus musculus
How it was run: (§6)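 M5076: ascitic fluid with ca. 10^6 cells inoculated ip into CD2F1 mice. Dosing started 24 h after inoculation and was then given every 4 days for four doses in total, from solutions or suspensions made fresh each day. Toxicity day survivors were scored on day 5. Body weight difference is day 14 minus day 1. %T/C is based on median survival time versus controls.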

L1210 [25] = assay: In vivo activity against murine L1210 tumor system at the dose of 36 mg/kg, activity expressed as %T/C.; format: functional, Mus musculus; how it was run: as §2
L1210 [26] = assay: In vivo activity against murine L1210 tumor system at the dose of 60mg/kg, activity expressed as %T/C.; format: functional, Mus musculus; how it was run: as §2
[27] = In vivo activity against murine M5076 tumor system at the dose of 21.6 mg/kg, activity expressed as body weight difference; T-C; format: functional, Mus musculus; how it was run: as §6
[28] = In vivo activity against murine M5076 tumor system at the dose of 21.6 mg/kg, activity expressed as KE; format: functional, Mus musculus; how it was run: as §6
[29] = In vivo activity against murine M5076 tumor system at the dose of 36 mg/kg, activity expressed as KE; format: functional, Mus musculus; how it was run: as §6
P388 [30] = assay: In vivo activity against P388 Lymphocytic Leukemia in CD2F1 mice at the dose of 400 mg/kg, activity expressed as body weight difference; T-C; format: functional, Mus musculus; how it was run: as §3
P388 [31] = assay: In vivo activity against P388 Lymphocytic Leukemia in CD2F1 mice at the dose of 50 mg/kg, activity expressed as body weight difference; T-C; format: functional, Mus musculus; how it was run: as §3
P388 [32] = assay: In vivo activity against P388 Lymphocytic Leukemia in CD2F1 mice at the dose of 400 mg/kg, activity expressed as TDS; 2/6; format: functional, Mus musculus; how it was run: as §3
P388 [33] = assay: In vivo activity against P388 Lymphocytic Leukemia in CD2F1 mice at the dose of 100 mg/kg, activity expressed as TDS; 5/6; format: functional, Mus musculus; how it was run: as §3

K obs [1]: 0.024 min⁻¹ | K obs [2]: 0.0044 min⁻¹ | K obs [3]: 0.0052 min⁻¹ | K obs [4]: 0.0138 min⁻¹ | half-life [5]: 52.5 min | half-life [6]: 133 min | half-life [7]: 45.3 min
SMILES: CC(C)NC(=O)OCc1c(COC(=O)NC(C)C)c(-c2cc[n+](C)c(F)c2)n2c1CCC2.[I-]
T/C (MX1 [8]): 69% | TDS (MX1 [9]): 4 | T/C (L1210 [10]): 118% | TDS (L1210 [11]): 6 | BWD (P388 [12]): -1.3 g | BWD (P388 [13]): -0.8 g

K obs [14]: 0.0139 min⁻¹ | K obs [15]: 0.013 min⁻¹ | K obs [16]: 0.0349 min⁻¹ | T1/2 [17]: 19.86 min and 52.31 min | half-life [18]: 51.9 min | half-life [19]: 46.7 min | half-life [20]: 2.11 min
SMILES: CC(C)NC(=O)OCc1c(COC(=O)NC(C)C)c(-c2ccn(C)c(=O)c2)n2c1CCC2
KE (L1210 [21]): -2.29 | BWD (L1210 [22]): -3.2 g | T/C (L1210 [23]): 110% | TDS [24]: 10 | T/C (L1210 [25]): 135% | T/C (L1210 [26]): 141% | BWD [27]: 1.7 g | KE [28]: -1.93 | KE [29]: -1.69 | BWD (P388 [30]): -1 g | BWD (P388 [31]): -0.6 g | TDS (P388 [32]): 2 | TDS (P388 [33]): 5
